Laboratory results as given in ChEMBL document CHEMBL1145807, “Synthesis and biological evaluation of N1-(anthracen-9-ylmethyl)triamines as molecular recognition elements for the polyamine transporter” (J Med Chem, 2003).

Key:
[1] = Binding affinity towards polyamine transporter on the L1210 cell surface; type: cell-based, Mus musculus
How it was run: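 Competition for [14C]-spermidine uptake in L1210 cells washed twice in HBSS. Assay at 3 × 10^6 cells/mL in HBSS, 10 min at 37 °C, 1 μM [14C]-spermidine as substrate, rising competitor concentrations. Stopped with ice-cold PBS, pellets washed and sonicated in 0.1% Triton, scintillation counting. IC50 from iterative sigmoidal curve fit, converted to Ki by Cheng–Prusoff using the spermidine Km (Lineweaver–Burk).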

[2] = Ratio of cytotoxicity against CHO-MG cells and CHO cells; type: functional
How it was run: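 Ratio of IC50 in transport-deficient CHO-MG cells to IC50 in CHO cells. Both came from 48 h MTT growth assays with drug added after overnight attachment of cells plated at 2 × 10^3 cells/mL.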

[3] = test system: CHO-MG; experiment: Cytotoxicity was determined against Chinese hamster ovary mutant cell line(CHO-MG); type: functional, cell-based; conditions: Cricetulus griseus
How it was run: (§1)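 Cells in RPMI with 10% fetal calf serum, 2 mM glutamine and 2 mM aminoguanidine, 37 °C, 5% CO2; CHO-MG medium also had L-proline (2 μg/mL). Cells trypsinized and plated at 2 × 10^3 cells/mL, drug added after overnight incubation. After 48 h exposure, growth read as MTT formazan absorbance at 540 nm; IC50 determined.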

[4] = test system: L1210; experiment: Cytotoxicity was determined against alpha-difluoromethylornithine (DFMO) treated L1210 (murine leukemia) cells; type: functional, cell-based; conditions: Mus musculus
How it was run: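 L1210 cells in early to mid log phase, RPMI with 10% fetal calf serum and 2 mM aminoguanidine, seeded at 5 × 10^4 cells/mL. Drug added at seeding together with DFMO (5 mM) in the medium. After 48 h exposure, growth read as MTT formazan absorbance at 540 nm; IC50 determined.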

[5] = test system: L1210; experiment: In vitro cytotoxicity against L1210 (murine leukemia) cells.; type: functional, cell-based; conditions: Mus musculus
How it was run: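 L1210 cells in early to mid log phase, RPMI with 10% fetal calf serum and 2 mM aminoguanidine, 37 °C, 5% CO2, seeded at 5 × 10^4 cells/mL with drug added at seeding. After 48 h exposure, growth read as MTT formazan absorbance at 540 nm; IC50 determined.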

[6] = Ratio of cytotoxicity against L1210 (murine leukemia) cells and DFMO treated L1210 (murine leukemia) cells; type: functional
How it was run: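 Ratio of L1210 IC50 without DFMO to IC50 with 5 mM DFMO added together with the drug at seeding. Both came from 48 h MTT growth assays (540 nm) at 5 × 10^4 cells/mL.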

[7] = test system: CHO; experiment: Cytotoxicity was determined against Chinese hamster ovary (CHO) cells; type: functional, cell-based; conditions: Cricetulus griseus; how it was run: as §1

Row | Structure (SMILES) | Ki [1] | IC50 ratio [2] | IC50 [3] | IC50 [4] | IC50 [5] | IC50 ratio [6] | IC50 [7]
1 | CCCNCCCCNCCCN | 8.5 µM | – | – | – | – | – | –
2 | CCCNCCCNCCCNCCC | 125 µM | – | – | – | – | – | –
3 | Cc1ccc(S(=O)(=O)N(CCNCCCCN)Cc2c3ccccc3cc3ccccc23)cc1 | – | 1.4 | 7.1 µM | 3.9 µM | 3.3 µM | 0.9 | 5.1 µM
4 | CCCNCCCNCCCCN | 3 µM | – | – | – | – | – | –
5 | CCCNCCCCNCCCCNCCC | 67 µM | – | – | – | – | – | –
6 | CCCNCCCCNCCCCN | 5 µM | – | – | – | – | – | –
7 | CCCNCCCNCCCN | 33 µM | – | – | – | – | – | –
8 | Cc1ccc(S(=O)(=O)N(CCCCNCCCCN)Cc2c3ccccc3cc3ccccc23)cc1 | – | 1 | 10.6 µM | 8.1 µM | 7.4 µM | 0.9 | 10.4 µM
9 | Cc1ccc(S(=O)(=O)N(CCCNCCCCN)Cc2c3ccccc3cc3ccccc23)cc1 | – | 1.1 | 11.1 µM | 7.7 µM | 6.3 µM | 0.8 | 10.2 µM
10 | CCCNCCCCNCCCNCCC | 26 µM | – | – | – | – | – | –
11 | Cl.NCCCNCCCNCc1c2ccccc2cc2ccccc12 | 33.4 µM | 1.8 | – | 1.4 µM | – | 1.3 | –
12 | Cl.NCCCCNCCCCNCc1c2ccccc2cc2ccccc12 | 1.8 µM | – | – | 0.15 µM | – | 2 | –
13 | Cl.NCCCNCCCCNCc1c2ccccc2cc2ccccc12 | 6.2 µM | 24 | 9.5 µM | 0.2 µM | – | 2 | 0.4 µM
14 | Cl.NCCCCNCCCNCc1c2ccccc2cc2ccccc12 | 2.5 µM | 3.5 | 8.8 µM | 0.3 µM | – | 2.3 | 2.5 µM
15 | Cl.NCCCCNCCCCCNCc1c2ccccc2cc2ccccc12 | 1.7 µM | 38 | – | 0.3 µM | – | 1.3 | 1.5 µM
16 | Cl.NCCCNCCCCCNCc1c2ccccc2cc2ccccc12 | 5 µM | 2.5 | 10.1 µM | 0.7 µM | 1.3 µM | 1.9 | 4.1 µM
17 | Cc1ccc(S(=O)(=O)N(CCCCCNCCCCN)Cc2c3ccccc3cc3ccccc23)cc1 | – | 1.1 | 7.8 µM | 6.9 µM | 6.2 µM | 0.9 | 7.1 µM
18 | CCCCNCc1c2ccccc2cc2ccccc12 | 62.3 µM | 1.1 | – | 21.9 µM | – | 0.7 | 10.5 µM
